Experimental data reported in ChEMBL document CHEMBL1132618, “Cytotoxicity of (2,2':6',2''-terpyridine)platinum(II) complexes to Leishmania donovani, Trypanosoma cruzi, and Trypanosoma brucei” (J Med Chem, 1999).

How the values were obtained:
[1] = system: Trypanosoma brucei; test: Antiparasitic activity against Trypanosoma brucei, percentage inhibition at 30 uM concentration; assay type: functional, organism-based
Method in brief: (§1)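 T. brucei S427 bloodstream trypomastigotes are grown in HMI-18 + 20% hiFCS at 37 °C, 5% CO2. Compound exposure is a 3-fold dilution series from 30 μM, triplicate cultures, 72 h. Read-out is an MTT-based cytotoxicity assay, or Coulter counting of cells/mL in the dose-range screen. ED50 is derived by linear regression of dose-response.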

[2] = system: Trypanosoma cruzi; test: Antiparasitic activity against Trypanosoma cruzi for % inhibition at 10 uM concentration T/+ means the compound was toxic to macrophages but parasites still present; assay type: functional, organism-based
Method in brief: (§2)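 T. cruzi Y strain (MHOM/BR/00/Y) trypomastigotes from MDCK cells infect CD1 mouse peritoneal macrophages at 5:1 in RPMI 1640 + 10% hiFCS, 37 °C, 5% CO2. Compound exposure is a 3-fold dilution series from 30 μM, quadruplicate, 3 days. Read-out is the proportion of infected cells after methanol fixation and Giemsa staining, versus untreated cultures. ED50 is derived by linear regression.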

[3] = system: Leishmania donovani; test: Compound was tested for antiparasitic activity caused against Leishmania donovani for percentage inhibition at 3 uM concentration; assay type: functional, organism-based
Method in brief: (§3)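 L. donovani MHOM/ET/67/L82 amastigotes from golden hamster spleen infect CD1 mouse peritoneal macrophages at 10:1 in RPMI 1640 + 10% hiFCS, 37 °C, 5% CO2. Compound exposure is a 3-fold dilution series from 30 μM, quadruplicate cultures, 5 days, with medium + drug replaced once. Cells are methanol-fixed and Giemsa-stained, and the proportion of infected cells is compared with untreated cultures. ED50 is derived by linear regression.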

[4] = system: Leishmania donovani; test: Antiparasitic activity against Leishmania donovani for % inhibition at 10 uM concentration T/100 means the compound was toxic to macrophages but more toxic to parasites that is none present, 100% inhibition; assay type: functional, organism-based; method in brief: as §3
[5] = system: Trypanosoma brucei; test: Antiparasitic activity against Trypanosoma brucei, percentage inhibition at 10 uM concentration; assay type: functional, organism-based; method in brief: as §1
[6] = system: Leishmania donovani; test: Antiparasitic activity against Leishmania donovani for % inhibition at 30 uM concentration T/100 means the compound was toxic to macrophages but more toxic to parasites that is none present, 100% inhibition; assay type: functional, organism-based; method in brief: as §3
[7] = system: Trypanosoma cruzi; test: Compound was tested for antiparasitic activity caused against Trypanosoma cruzi for effective dose for 50% activity
[8] = system: Trypanosoma cruzi; test: Antiparasitic activity against Trypanosoma cruzi for % inhibition at 30 uM concentration T/+ means the compound was toxic to macrophages but parasites still present; assay type: functional, organism-based; method in brief: as §2
[9] = system: Trypanosoma cruzi; test: Antiparasitic activity against Trypanosoma cruzi for % inhibition at 3 uM concentration T/+ means the compound was toxic to macrophages but parasites still present; assay type: functional, organism-based; method in brief: as §2
[10] = system: Trypanosoma brucei; test: Compound was tested for antiparasitic activity caused against Trypanosoma brucei for percentage inhibition at 1 uM concentration; assay type: functional, organism-based; method in brief: as §1
[11] = system: Trypanosoma brucei; test: Antiparasitic activity caused against Trypanosoma brucei for percentage inhibition at 3 uM concentration; assay type: functional, organism-based; method in brief: as §1

Substance: (2,2':6',2''-terpyridine)platinum (II) complex
- inhibition [1]: 100%
- inhibition [2]: toxic to macrophages but parasites still present
- inhibition [3]: 99.8%
- inhibition [4]: Total inhibition
- inhibition [5]: 100%
- inhibition [6]: Total inhibition
- ED50 [7]: 4 µM
- inhibition [8]: toxic to macrophages but parasites still present
- inhibition [9]: toxic to macrophages but parasites still present
- inhibition [10]: 100%
- inhibition [11]: 100%
